The values below come from ChEMBL document CHEMBL3352616, “Quinazoline-sulfonamides with potent inhibitory activity against the α-carbonic anhydrase from Vibrio cholerae” (Bioorg Med Chem, 2014).

Where only a bound is given, the exact number is not on record here.

The assay is described as follows: Inhibition of Vibrio cholerae alpha-carbonic anhydrase preincubated for 15 mins by stopped-flow CO2 hydration assay. The method, boiled down: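 Stopped-flow CO2 hydration assay, phenol red 0.2 mM read at 557 nm, 20 mM Hepes pH 7.4 with 20 mM NaBF4 for ionic strength. Initial rates followed 10–100 s, CO2 1.7–17 mM. Inhibitor (10 mM DMSO stock, buffer dilutions down to 0.01 nM) preincubated with enzyme 15 min at RT. Uncatalyzed rate subtracted; Ki by nonlinear least squares and Cheng–Prusoff, mean of ≥3 determinations.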
Usually Ki stands for the equilibrium dissociation constant of an inhibitor or competing ligand from its target. Low readings indicate higher affinity, high ones lower affinity. `C=CCn1c(SCC(=O)Nc2ccc(S(N)(=O)=O)cc2)nc2ccc(C)cc2c1=O`: the Ki turned out to be 6 nM. In the case of `Cc1ccc2nc(SCC(=O)Nc3ccc(S(N)(=O)=O)cc3)n(Cc3ccccc3)c(=O)c2c1`, the inhibition constant (Ki) was found to be 2.7 nM.

In turn, `Cc1cccc2c(=O)n(Cc3ccccc3)c(SCC(=O)Nc3ccc(S(N)(=O)=O)cc3)nc12` registered a Ki of 8.5 nM. For `COc1ccc2nc(SCC(=O)Nc3ccc(S(N)(=O)=O)cc3)n(Cc3ccccc3)c(=O)c2c1` the value was > 10000 nM; for `COc1cccc2c(=O)n(Cc3ccccc3)c(SCC(=O)Nc3ccc(S(N)(=O)=O)cc3)nc12`, > 10000 nM. For `C=CCn1c(SCC(=O)Nc2ccc(S(N)(=O)=O)cc2)nc2ccc([N+](=O)[O-])cc2c1=O` the value was 6.6 nM.

On to `NS(=O)(=O)c1ccc(NC(=O)CSc2nc3ccc([N+](=O)[O-])cc3c(=O)n2Cc2ccccc2)cc1`, for which the Ki was > 10000 nM. The compound `Cc1cccc2nc(SCC(=O)Nc3ccc(S(N)(=O)=O)cc3)n(Cc3ccccc3)c(=S)c12` yielded a Ki of 7.7 nM.

Compound `Cc1ccc2nc(SCC(=O)Nc3ccc(S(N)(=O)=O)cc3)n(Cc3ccccc3)c(=S)c2c1` registered a Ki of 5.5 nM. For `Cc1cccc2c(=S)n(Cc3ccccc3)c(SCC(=O)Nc3ccc(S(N)(=O)=O)cc3)nc12` the value was 8.7 nM.

`COc1cccc2c(=S)n(Cc3ccccc3)c(SCC(=O)Nc3ccc(S(N)(=O)=O)cc3)nc12`: the inhibitory constant (Ki) was 7.9 nM. The result for `NS(=O)(=O)c1ccc(NC(=O)CSc2nc3ccc([N+](=O)[O-])cc3c(=S)n2Cc2ccccc2)cc1` reads > 10000 nM. In the case of `CC(=O)Nc1nnc(S(N)(=O)=O)s1` [ACETAZOLAMIDE], the Ki worked out at […].
